What was measured:
Format in all cases: functional
Escherichia coli [1] = experiment: Antibacterial activity against Escherichia coli CCM4517 after 24 hrs by microdilution broth method; details: CCM4517, 24 h
In short: (§1)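 Mueller-Hinton broth microdilution (modified M07-A07), pH 7.4 (±0.2). Compounds dissolved in DMSO, tested at final 500 to 0.49 µmol/L. Inoculum in sterile water matched to 0.5 McFarland. Incubated in the dark, humid atmosphere, 35 °C, read at 24 and 48 h visually and at 540 nm. MIC taken as ≥95% growth reduction (IC95) versus control.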

Lichtheimia corymbifera [2] = experiment: Antifungal activity against Absidia corymbifera 272 after 24 hrs by microdilution broth method; details: Lichtheimia corymbifera, 272, 24 h
In short: (§2)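 CLSI M27-A3 broth microdilution in RPMI 1640 with glutamine, buffered to pH 7.0 with MOPS; DMSO diluent. Yeast inoculum 5 × 10^3 ± 0.2 CFU/mL. Moulds grown on Sabouraud agar 3–10 days before spore harvest, final inoculum 0.5-5 × 10^4 CFU/mL, checked in a Bürker chamber. Incubated dark, humid, 35 °C, read at 24 and 48 h visually and at 540 nm. MIC taken as ≥80% (yeasts) or ≥50% (filamentous) growth reduction versus control.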

Mycobacterium kansasii [3] = experiment: Antimycobacterial activity against Mycobacterium kansasii 235/80 after 7 days; details: 235/80, 168 h
In short: (§3)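 Šula's semisynthetic medium micromethod at 37 °C, read after 7, 14 and 21 days. The 1.0 McFarland suspension was diluted 10^-4. MIC determined. 6509/96 is a clinical isolate.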

[4] = test system: Trichophyton mentagrophytes; experiment: Antifungal activity against Trichophyton mentagrophytes 445 after 48 hrs by microdilution broth method; details: Trichophyton mentagrophytes, 445, 48 h
Pichia kudriavzevii [5] = experiment: Antifungal activity against Candida krusei E28 after 48 hrs by microdilution broth method; details: E28, 48 h; in short: as §2
Candida tropicalis [6] = experiment: Antifungal activity against Candida tropicalis 156 after 24 hrs by microdilution broth method; details: Candida tropicalis, 156, 24 h; in short: as §2
Candida tropicalis [7] = experiment: Antifungal activity against Candida tropicalis 156 after 48 hrs by microdilution broth method; details: Candida tropicalis, 156, 48 h; in short: as §2
Nakaseomyces glabratus [8] = experiment: Antifungal activity against Candida glabrata 20/I after 24 hrs by microdilution broth method; in short: as §2
Nakaseomyces glabratus [9] = experiment: Antifungal activity against Candida glabrata 20/I after 48 hrs by microdilution broth method; in short: as §2
Mycobacterium kansasii [10] = experiment: Antimycobacterial activity against Mycobacterium kansasii 6509/96 after 14 days; details: 6509/96, 336 h; in short: as §3
Aspergillus fumigatus [11] = experiment: Antifungal activity against Aspergillus fumigatus 231 after 24 hrs by microdilution broth method; details: Aspergillus fumigatus, 231, 24 h; in short: as §2
Mycobacterium avium [12] = experiment: Antimycobacterial activity against Mycobacterium avium 330/80 after 21 days; details: 330/80, 504 h
Mycobacterium kansasii [13] = experiment: Antimycobacterial activity against Mycobacterium kansasii 235/80 after 21 days; details: 235/80, 504 h; in short: as §3
[14] = test system: Staphylococcus epidermidis; experiment: Antibacterial activity against Staphylococcus epidermidis H 6966/08 after 24 hrs by microdilution broth method; details: H 6966/08, 24 h; in short: as §1
Staphylococcus aureus [15] = experiment: Antibacterial activity against Staphylococcus aureus CCM 4516/08 after 48 hrs by microdilution broth method; details: CCM 4516/08, 48 h
Enterococcus sp. [16] = experiment: Antibacterial activity against Enterococcus sp. J 14365/08 after 48 hrs by microdilution broth method; details: J 14365/08, 48 h; in short: as §1
Mycobacterium avium [17] = experiment: Antimycobacterial activity against Mycobacterium avium 330/80 after 14 days; details: 330/80, 336 h
Escherichia coli [18] = experiment: Antibacterial activity against Escherichia coli CCM4517 after 48 hrs by microdilution broth method; details: CCM4517, 48 h; in short: as §1
Klebsiella pneumoniae [19] = experiment: Antibacterial activity against Klebsiella pneumoniae D 11750/08 after 24 hrs by microdilution broth method; details: D 11750/08, 24 h; in short: as §1
Klebsiella pneumoniae [20] = experiment: Antibacterial activity against Klebsiella pneumoniae D 11750/08 after 48 hrs by microdilution broth method; details: D 11750/08, 48 h; in short: as §1
Aspergillus fumigatus [21] = experiment: Antifungal activity against Aspergillus fumigatus 231 after 48 hrs by microdilution broth method; details: Aspergillus fumigatus, 231, 48 h; in short: as §2
Klebsiella pneumoniae [22] = experiment: Antibacterial activity against ESBL-positive Klebsiella pneumoniae J 14368/08 after 48 hrs by microdilution broth method; details: J 14368/08, 48 h; in short: as §1
[23] = test system: Mycobacterium tuberculosis; experiment: Antimycobacterial activity against Mycobacterium tuberculosis H37Rv 331/88 after 14 days; details: H37Rv 331/88, 336 h
Trichosporon asahii [24] = experiment: Antifungal activity against Trichosporon asahii 1188 after 24 hrs by microdilution broth method; details: Trichosporon asahii, 1188, 24 h; in short: as §2
Mycobacterium kansasii [25] = experiment: Antimycobacterial activity against Mycobacterium kansasii 6509/96 after 21 days; details: 6509/96, 504 h; in short: as §3
Enterococcus sp. [26] = experiment: Antibacterial activity against Enterococcus sp. J 14365/08 after 24 hrs by microdilution broth method; details: J 14365/08, 24 h; in short: as §1
Pseudomonas aeruginosa [27] = experiment: Antibacterial activity against Pseudomonas aeruginosa CCM 1961 after 24 hrs by microdilution broth method; details: CCM 1961, 24 h; in short: as §1
[28] = test system: Trichophyton mentagrophytes; experiment: Antifungal activity against Trichophyton mentagrophytes 445 after 24 hrs by microdilution broth method; details: Trichophyton mentagrophytes, 445, 24 h
[29] = test system: Staphylococcus epidermidis; experiment: Antibacterial activity against Staphylococcus epidermidis H 6966/08 after 48 hrs by microdilution broth method; details: H 6966/08, 48 h; in short: as §1
Pseudomonas aeruginosa [30] = experiment: Antibacterial activity against Pseudomonas aeruginosa CCM 1961 after 48 hrs by microdilution broth method; details: CCM 1961, 48 h; in short: as §1
Staphylococcus aureus [31] = experiment: Antibacterial activity against methicillin-resistant Staphylococcus aureus H 5996/08 after 24 hrs by microdilution broth method; details: H 5996/08, 24 h
Candida albicans [32] = experiment: Antifungal activity against Candida albicans ATCC 44859 after 24 hrs by microdilution broth method; details: ATCC 44859, 24 h; in short: as §2
Mycobacterium kansasii [33] = experiment: Antimycobacterial activity against Mycobacterium kansasii 235/80 after 14 days; details: 235/80, 336 h; in short: as §3
Candida albicans [34] = experiment: Antifungal activity against Candida albicans ATCC 44859 after 48 hrs by microdilution broth method; details: ATCC 44859, 48 h; in short: as §2
Pichia kudriavzevii [35] = experiment: Antifungal activity against Candida krusei E28 after 24 hrs by microdilution broth method; details: E28, 24 h; in short: as §2
Lichtheimia corymbifera [36] = experiment: Antifungal activity against Absidia corymbifera 272 after 48 hrs by microdilution broth method; details: Lichtheimia corymbifera, 272, 48 h; in short: as §2
Trichosporon asahii [37] = experiment: Antifungal activity against Trichosporon asahii 1188 after 48 hrs by microdilution broth method; details: Trichosporon asahii, 1188, 48 h; in short: as §2
Staphylococcus aureus [38] = experiment: Antibacterial activity against methicillin-resistant Staphylococcus aureus H 5996/08 after 48 hrs by microdilution broth method; details: H 5996/08, 48 h
Staphylococcus aureus [39] = experiment: Antibacterial activity against Staphylococcus aureus CCM 4516/08 after 24 hrs by microdilution broth method; details: CCM 4516/08, 24 h
Klebsiella pneumoniae [40] = experiment: Antibacterial activity against ESBL-positive Klebsiella pneumoniae J 14368/08 after 24 hrs by microdilution broth method; details: J 14368/08, 24 h; in short: as §1
Mycobacterium kansasii [41] = experiment: Antimycobacterial activity against Mycobacterium kansasii 6509/96 after 7 days; details: 6509/96, 168 h; in short: as §3
[42] = test system: Mycobacterium tuberculosis; experiment: Antimycobacterial activity against Mycobacterium tuberculosis H37Rv 331/88 after 21 days; details: H37Rv 331/88, 504 h

Measured: MIC

O=C(Nc1ccc([N+](=O)[O-])c(C(F)(F)F)c1)c1ccc([N+](=O)[O-])cc1O
7.81 µM: [14] | Staphylococcus aureus [15] | [29] | Staphylococcus aureus [39]
500 µM: Enterococcus sp. [16] | [28] | Trichosporon asahii [37]
62.5 µM: Mycobacterium avium [12] | Mycobacterium avium [17]
3.9 µM: Staphylococcus aureus [31] | Staphylococcus aureus [38]
125 µM: Lichtheimia corymbifera [2] | Lichtheimia corymbifera [36]
250 µM: Pichia kudriavzevii [5] | Aspergillus fumigatus [11] | Aspergillus fumigatus [21] | Trichosporon asahii [24] | Enterococcus sp. [26] | Pichia kudriavzevii [35]
32 µM: Mycobacterium kansasii [10] | Mycobacterium kansasii [13] | Mycobacterium kansasii [25] | Mycobacterium kansasii [33]
> 500 µM: Escherichia coli [1] | [4] | Candida tropicalis [6] | Candida tropicalis [7] | Nakaseomyces glabratus [8] | Nakaseomyces glabratus [9] | Escherichia coli [18] | Klebsiella pneumoniae [19] | Klebsiella pneumoniae [20] | Klebsiella pneumoniae [22] | Pseudomonas aeruginosa [27] | Pseudomonas aeruginosa [30] | Candida albicans [32] | Candida albicans [34] | Klebsiella pneumoniae [40]
16 µM: Mycobacterium kansasii [3] | [23] | Mycobacterium kansasii [41] | [42]

O=C(Nc1cccc([N+](=O)[O-])c1)c1ccc([N+](=O)[O-])cc1O
62.5 µM: Mycobacterium kansasii [13] | Staphylococcus aureus [15] | [29] | Staphylococcus aureus [39]
32 µM: Mycobacterium kansasii [3] | Mycobacterium kansasii [10] | [23] | Mycobacterium kansasii [25] | Mycobacterium kansasii [33] | Mycobacterium kansasii [41] | [42]
31.2 µM: [14]
> 250 µM: Escherichia coli [1] | Lichtheimia corymbifera [2] | [4] | Pichia kudriavzevii [5] | Candida tropicalis [6] | Candida tropicalis [7] | Nakaseomyces glabratus [8] | Nakaseomyces glabratus [9] | Aspergillus fumigatus [11] | Enterococcus sp. [16] | Escherichia coli [18] | Klebsiella pneumoniae [19] | Klebsiella pneumoniae [20] | Aspergillus fumigatus [21] | Klebsiella pneumoniae [22] | Trichosporon asahii [24] | Enterococcus sp. [26] | Pseudomonas aeruginosa [27] | [28] | Pseudomonas aeruginosa [30] | Candida albicans [32] | Candida albicans [34] | Pichia kudriavzevii [35] | Lichtheimia corymbifera [36] | Trichosporon asahii [37] | Klebsiella pneumoniae [40]
125 µM: Mycobacterium avium [12] | Mycobacterium avium [17] | Staphylococcus aureus [31] | Staphylococcus aureus [38]

O=C(Nc1ccc([N+](=O)[O-])cc1)c1ccc([N+](=O)[O-])cc1O
16 µM: Mycobacterium kansasii [33] | [42]
32 µM: Mycobacterium kansasii [10] | Mycobacterium kansasii [13] | Mycobacterium kansasii [25] | Mycobacterium kansasii [41]
31.2 µM: Staphylococcus aureus [31] | Staphylococcus aureus [38]
500 µM: Escherichia coli [1] | Klebsiella pneumoniae [19] | Enterococcus sp. [26] | Pseudomonas aeruginosa [27] | Klebsiella pneumoniae [40]
62.5 µM: Mycobacterium avium [12] | [14] | Staphylococcus aureus [15] | Mycobacterium avium [17] | [29] | Staphylococcus aureus [39]
> 500 µM: Lichtheimia corymbifera [2] | [4] | Pichia kudriavzevii [5] | Candida tropicalis [6] | Candida tropicalis [7] | Nakaseomyces glabratus [8] | Nakaseomyces glabratus [9] | Aspergillus fumigatus [11] | Enterococcus sp. [16] | Escherichia coli [18] | Klebsiella pneumoniae [20] | Aspergillus fumigatus [21] | Klebsiella pneumoniae [22] | Trichosporon asahii [24] | [28] | Pseudomonas aeruginosa [30] | Candida albicans [32] | Candida albicans [34] | Pichia kudriavzevii [35] | Lichtheimia corymbifera [36] | Trichosporon asahii [37]
8 µM: Mycobacterium kansasii [3] | [23]

Reference: ChEMBL document CHEMBL3627671, “Novel derivatives of nitro-substituted salicylic acids: Synthesis, antimicrobial activity and cytotoxicity” (Bioorg Med Chem, 2015)
